From PubChem
Shown are actives, neighbours in structure and some others; about 3.5% of the full set was active somewhere.
rRNA inh HTS – inhibits bacterial ribosomal RNA function over humanized ribosomes; hit rate 1.6% among 350,000; E. coli WT GFP vs humanized-ribosome RFP mutants, fluorescence, 24 h; hits give low values; DMSO median 0, no signal -100; GFP signal change (wild-type ribosome), % (concentration not given with the values); AID 720706;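 active means significant combined selectivity score with lowered wild-type GFP, culture density cut under 30%, mutant RFP and density less affected; inactive means any of these conditions unmet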
FGF22 binding – shifts melting point of recombinant human FGF22 | Q9HCT0 | activity (Tm shift, normalised), % at 9.99 µM | recombinant FGF22 thermal shift, SYPRO orange fluorescence; percent of sucrose octasulfate shift, DMSO zero | hit rate 1.5% among 340,000;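 active means mean Tm shift, scaled 0 neutral to 100 positive control, at about 1.3% or above, every replicate too, limit read from the data; inconclusive means no clear call, values can overlap the other calls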
Target sequence (Q9HCT0 whole entry, looked up): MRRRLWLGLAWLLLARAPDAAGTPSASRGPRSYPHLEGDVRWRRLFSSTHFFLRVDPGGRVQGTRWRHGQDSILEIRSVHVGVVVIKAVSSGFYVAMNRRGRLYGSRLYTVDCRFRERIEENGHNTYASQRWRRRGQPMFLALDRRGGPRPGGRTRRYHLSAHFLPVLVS
Cneo AK release – Cryptococcus neoformans lysis via adenylate kinase release | hit rate 0.2% among 360,000 | C. neoformans lysis, adenylate kinase release luminescence, 4 h; normalised: neutral wells 0, clomiphene wells 100 | lysis activity, % at 15 µM;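 active means mean lysis activity across replicates of at least 80%, whatever share of replicates individually reach that level; inactive means mean lysis activity below 80%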
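Assay system: log-phase C. neoformans yeast / Quantity: yeast cell density of 5 × 10^6 cells/mL / Medium: fresh YPD growth medium / Compound: single dose / Timing: static 4 h at 37 °C with compound, 1 h detection / Measured by: adenylate kinase release luminescence / Read-out: lysis from increased AK signal / Benchmarks: Clomiphene as positive lysis control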
Env fusion inh – inhibitors of HIV Env-mediated cell fusion. HeLa-JRFL Env/CEM21 cell fusion, luciferase. inhibition, % at 12.3 µM. hit rate 1.1% among 360,000;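 active means mean replicate inhibition score of at least 50 and every replicate individually at or above 50; inconclusive means only one of the two criteria met; inactive means mean below 50 and not all replicates reaching 50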;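 further: 0% = plate neutral controls and 100% = maraviroc near 300 nM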
ERAP1 inh – blocks human ERAP1 aminopeptidase activity | Q9NZ08 | recombinant ERAP1, Leu-AMC fluorescence, 60 min | inhibition, % at 10.7 µM | hit rate 0.15% among 340,000 | AID 652197;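 active means mean replicate inhibition of at least 30%, or all replicates individually reaching that 30% level; inactive means mean below 30% and not every replicate reaching it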;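 further: 0% = neutral control wells and 100% = L-leucinethiol positive control wells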
PGC1a acetyl inh – modulators of PGC1a acetylation; inhibition, % at 15.6 µM; U2OS PGC1a acetylation, AlphaScreen anti-acetyl-lysine; with virally co-expressed GCN5 acetyltransferase; hit rate 0.17% among 350,000; AID 651687;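 active means every replicate shows inhibition of at least 40%; inconclusive means mean inhibition at least 40% but some replicate below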;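 further: 0% = neutral control wells and 100% = positive control wells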
* hit, by the source's call; ? = inconclusive; / = no result shown; [ ] = another dose, or the depositor's remark.

SMILES | rRNA inh HTS | FGF22 binding | Cneo AK release | Env fusion inh | ERAP1 inh | PGC1a acetyl inh
CCN(CC)C(=O)Cc1cn(C)c2ccccc12 | -0.8 | 43.2* | -0.8 | 7.1 | 1.0 | /
CC(C)CNC(=S)NNC(=O)c1csc2ccccc12 | / | / | -2.4 | -29.7 | / | 9.5
CC(C)NC(=O)Nc1ccc2c(c1)C(=O)N([C@@H](C)CO)C[C@@H](C)[C@@H](CN(C)S(=O)(=O)c1ccccc1)OCCCC[C@H](C)O2 | 0.4 | 0.7 | 50.2 | 9.8[16.7 µM] | -1.5 | 105.0*
COc1ccc(N2CC(C)Cn3c2nc2c3c(=O)n(Cc3ccccc3)c(=O)n2C)c(OC)c1 (stereo not given) | -2.1 | -0.1 | -9.5 | 19.8 | / | 4.8
O=[N+]([O-])c1ccc(/C=N/NC(=S)Nc2ccc(Cl)cc2Cl)s1 | -19.0* | 0.0 | -6.0 | -92.8 | 1.9 | 1.9
Cc1ccc(C(=O)N2CCCCCC2)cc1S(=O)(=O)N1CCOCC1 | 2.5 | -0.1 | -1.7 | 4.5 | 0.9 | /
CCOC(=O)/C(C#N)=C1/C(=O)N(Cc2ccccc2)c2ccccc21 | 6.3 | 0.1 | / | 0.3 | 10.2 | 72.9*
CCOc1ccc(Nc2nc(NCc3ccco3)nc(N)c2[N+](=O)[O-])cc1 | 21.5 | 0.0 | / | -8.7 | -4.4 | 72.4*
N/C(=N\OC(=O)c1ccccc1)c1ccccn1 | 16.1 | -0.3 | -6.7 | -14.6 | 3.3 | /
CCOC(=O)CSc1nc(N)c(C#N)c(-c2ccc(OCC)cc2)c1C#N | / | / | 0.3 | / | / | -0.7
CN1CCN(NC(=S)NC(C)(C)CC(C)(C)C)CC1 | 9.8 | 42.9* | 13.0 | 2.0 | -0.6 | /
NC(CCc1ccccc1)c1csc(Nc2ccccn2)n1 (stereo not given) | -19.8 | 0.0 | 2.2 | 84.8* | 0.1 | /
COc1ccc(N2C(c3cc(OC)cc(OC)c3)=Cc3ccccc3C2CC(C)=O)cc1 (stereo not given) | -17.1 | -0.2 | / | 14.0 | -0.9 | /
O=C(C[C@@H]1CC[C@H](NS(=O)(=O)c2ccc(F)cc2)[C@H](CO)O1)NCc1ccc(Cl)c(Cl)c1 | -8.0 | -0.1 | 4.2 | -7.7[16.7 µM] | 0.5 | 4.5
Cc1cc(NC(=O)COc2ccc(F)c(Cl)c2)no1 | 10.2 | 0.2 | -1.5 | 64.9* | -0.2 | /
Cc1ccc(S(=O)(=O)N2CCC(=O)N(CCOCc3ccc(Cl)cc3)CC2)cc1 | -32.0 | 1.2 | -1.0 | 56.4* | 5.0 | /
Cc1cc(C)n(CC(=O)N/N=C/c2cc(Br)cc([N+](=O)[O-])c2O)n1 | 5.1 | 0.3 | / | -10.1 | 3.4 | /
CC(=O)c1cn(N(C)c2ncc(C(F)(F)F)cc2Cl)c(=O)[nH]c1=O | 9.3 | 42.4 | / | -8.0 | -0.3 | 1.2
CC(C)(C)C(C(=O)O)N1CCS(=O)(=O)CC1 (stereo not given) | 4.0 | 0.2 | / | 9.0 | 0.2 | 34.6
CN1CCN(C(=S)NC(=O)/C=C/c2ccccc2Cl)CC1 | -6.3 | 42.9* | / | 13.1 | -0.9 | /
FC(F)(F)COc1nc(N2CCOCC2)nc(N(c2ccccc2)c2ccccc2)n1 | / | / | 0.3 | 75.5* | / | -18.3
CCC(CC)=NNc1cccc([N+](=O)[O-])c1 | / | / | / | -8.3 | / | -6.0
CC(Oc1ccccc1)C(=O)OCC(=O)Nc1ccc2c(c1)OCO2 (stereo not given) | 2.4 | 0.3 | / | -20.0 | -6.1 | -2.2
COC(=O)COc1c(/C=C\c2nc(O)c([N+](=O)[O-])c(=O)[nH]2)cccc1OC | 5.7 | 0.1 | 3.3 | -10.0 | -2.2 | 55.0*
C/C(=C\c1ccco1)C1C(C#N)=C(N)Oc2n[nH]c(-c3ccc(C)cc3)c21 (stereo not given) | -27.5* | -0.2 | 0.4 | / | -4.6 | 3.8
SMILES | rRNA inh HTS | FGF22 binding | Cneo AK release | Env fusion inh | ERAP1 inh | PGC1a acetyl inh
C[C@@H]1CN([C@@H](C)CO)C(=O)Cc2cc(NC(=O)CCCCCC(=O)Nc3ccccc3N)ccc2O[C@H]1CN(C)S(=O)(=O)c1ccc(Cl)cc1 | -2.7 | / | / | 8.7[16.7 µM] | / | -10.4
O=C(CC1OC(=O)c2ccccc21)NCC1COc2ccccc2O1 (stereo not given) | 1.8 | -0.1 | -1.5 | -1.6 | -3.3 | -8.0
Cc1cc(Sc2nnc(/N=C/N(C)C)s2)c2ccccc2n1 | -19.8* | -0.4 | -4.3 | 55.6* | 4.5 | 6.2
C[C@@H]1CN([C@H](C)CO)C(=O)c2cc(-c3ccc(F)cc3)cnc2O[C@H]1CN(C)CC1CCCCC1 | 0.0 | -0.4 | 105.8* | 16.2[16.7 µM] | -11.8 | -22.5
COc1ccc(Cl)cc1CC1(C)C(=O)Nc2ccc(-c3ccccc3OC)cc21 (stereo not given) | 0.5 | 0.0 | -9.0 | 92.0* | 0.7 | -12.2
CCc1noc(C)c1C(=O)N(CCOC)c1c(N)n(CC(C)C)c(=O)[nH]c1=O | 8.6 | -0.2 | 0.0 | 0.6 | 95.2* | -3.3
CCOC(=O)c1ccc(NC(=O)C2CC(=O)N=C(N)S2)cc1 (stereo not given) | 19.8 | 43.3* | / | -9.3 | -3.1 | 0.5
Cc1ccc(COc2ccsc2C(=O)O)cc1 | 5.5 | -0.1 | / | -1.7 | 7.6 | /
COc1ccc2cc(C3CC=C(CO)CN3S(=O)(=O)c3ccccc3[N+](=O)[O-])n(C(=O)OC(C)(C)C)c2c1 (stereo not given) | -0.1 | -0.3 | / | 64.9* | -1.7 | /
CCOC(=O)c1csc(-c2sccc2Br)n1 | -27.0* | -0.1 | / | -66.4 | -1.4 | /
NC(=O)c1ccccc1OCC(=O)NC12CC3CC(CC(C3)C1)C2 | / | / | -1.4 | / | / | -1.9
COCCC(=O)N1CCC(Oc2ccc(C(=O)N3CCCCCC3)cc2)CC1 | -1.4 | 0.0 | -0.9 | -4.9 | -1.2 | 0.5
CC(C)NC(=O)N(C)C[C@H]1OCCCC[C@@H](C)Oc2ccc(NC(=O)c3ccccc3)cc2C(=O)N([C@@H](C)CO)C[C@@H]1C | -3.1 | 0.0 | 91.5* | -32.6[16.7 µM] | 2.1 | 9.4
CCOC(=O)c1c(C)nc(C)c(C(=O)OCC)c1-c1ccccc1 | -40.8* | 0.2 | / | / | -0.6 | -25.9
CCOc1ccccc1CNC(=O)C1CCN(c2nc3ccccc3o2)CC1 | / | / | -2.9 | 33.3 | / | -0.5
Cn1cnc(S(=O)(=O)N2CCCCN3[C@H](CO)[C@H](c4ccc(-c5ccccc5F)cc4)[C@H]3C2)c1 | -3.8 | -0.2 | -19.4 | / | 2.0 | -0.6
COc1ccc(-c2nnc(NC(=O)CS(=O)(=O)c3ccc(F)cc3)o2)c(OC)c1 | 2.6 | -0.2 | / | -8.5 | 4.8 | 1.8
Cn1/c(=N\NC(=O)C2CCCCC2)sc2ccccc21 | 14.6 | 0.1 | / | -24.8 | -2.2 | -2.7
O=C(C[C@H]1C[C@@H]2c3cc(NC(=O)C4CCOCC4)ccc3O[C@@H]2[C@@H](CO)O1)NCc1ccccc1F | 0.0 | 0.0 | 0.6 | 82.0*[16.7 µM] | 0.0 | 27.1
CCN1C(=O)[C@H]2[C@@H](c3ccc(C)cc3)N[C@]3(CCCN(Cc4ccc(Cl)cc4)C3=O)[C@H]2C1=O | -20.2* | -0.2 | / | -44.1 | -4.0 | -7.6
